These results are taken from ChEMBL document CHEMBL1148915, “Steroids and sesquiterpenoids from the soft corals Dendronephthya gigantea and Lemnalia cervicorni” (2004).

For one test, the system named is HT-29. The test can be described thus: Cytotoxicity against human HT29 cells. The class given is functional. Particulars: read-out: ED50 (the source's name). The method, boiled down:
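HT-29 human colon adenocarcinoma cells obtained from ATCC; in vitro cytotoxicity assay run by a previously described procedure; value given as ED50 in µM; mithramycin run as positive control.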

The next test deals with P388. The test can be described thus: Cytotoxicity against mouse P388 cells. The class given is functional. Particulars: read-out: ED50 (the source's name). The procedure, abridged: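 P-388 mouse lymphocytic leukemia cells supplied by an academic lab (Purdue); in vitro cytotoxicity assay run by a previously described procedure; ED50 reported in µM; mithramycin included as positive control.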

`CC(C)CCC(=O)[C@@H](C)[C@H]1CC[C@H]2[C@@H]3CC[C@H]4CC(=O)C=C[C@]4(C)[C@H]3CC[C@]12C`: the EC50 came out at 9.03 µM with HT-29 and 8.93 µM in the test on P388.
Consider `CC1=CC(=O)[C@@H]2[C@@H]3[C@H](C(C)C)CC[C@@]2(C)[C@@H]13`, for which the EC50 with HT-29 and with P388 was greater than 50 µM in each case.
Turning to `CO[C@H](C(=O)[C@@H](O)[C@@H](C)O)[C@@H]1Cc2cc3cc(O[C@H]4C[C@@H](O[C@@H]5C[C@@H](O)[C@H](O)[C@@H](C)O5)[C@H](O)[C@@H](C)O4)c(C)c(O)c3c(O)c2C(=O)[C@H]1O[C@H]1C[C@@H](O[C@@H]2C[C@@H](O)[C@@H](O[C@@H]3C[C@](C)(O)[C@H](O)[C@@H](C)O3)[C@@H](C)O2)[C@H](O)[C@@H](C)O1` [PLICAMYCIN], the results for the EC50 with HT-29 and with P388 were 0.21 µM and 0.15 µM, respectively.
Taken in the same sequence, the figures for `C=C1C[C@H](O)[C@@H]2[C@@H]3[C@H](C(C)C)CC[C@@]2(C)[C@@H]13` [CERVICOL] were greater than 50 µM and greater than 50 µM.
Regarding `CC(C)C/C=C/[C@@H](C)[C@H]1CC[C@H]2[C@@H]3CC[C@H]4CC(=O)C=C[C@]4(C)[C@H]3CC[C@]12C` [DENDRONESTERONE A], the values for the EC50 in the test with HT-29 and in the test with P388 were greater than 100 µM and 9.84 µM, respectively.
`C=C1[C@H](O)C[C@@H]2[C@@H]3[C@H](C(C)C)CC[C@@]2(C)[C@@H]13` [LEMNALOL]: the EC50 amounted to 10.5 µM with HT-29 and 16.3 µM with P388.
Taken in the same sequence, the figures for `C=C(CC[C@@H](C)[C@H]1CC[C@H]2[C@@H]3CC[C@H]4CC(=O)C=C[C@]4(C)[C@H]3CC[C@]12C)C(C)C` [DENDRONESTERONE B] were greater than 100 µM and greater than 100 µM.
On to `CC(C)C/C=C/[C@@H](C)[C@H]1CC[C@H]2[C@@H]3CCC4=CC(=O)C=C[C@]4(C)[C@H]3CC[C@]12C` [DENDRONESTERONE C], for which the EC50 in the test on HT-29 and with P388 was greater than 100 µM each time.
For the compound `CC1=C[C@H](O)[C@@H]2[C@@H]3[C@H](C(C)C)CC[C@@]2(C)[C@@H]13` [ISOLEMNALOL], the EC50 in the test with HT-29 and in the test on P388 was greater than 50 µM throughout.
